Series [1] is filed under the species Homo sapiens. The series is described as follows: Selectivity index, ratio of IC50 for human recombinant MAOB to IC50 for human recombinant MAOA. The gist of the method: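 MAO-A (0.005 mg/mL; 150 μM kynuramine, 60 min, 37 °C, […]) and MAO-B (0.01 mg/mL; 1000 μM benzylamine, 30 min, 37 °C, perchloric acid stop, benzaldehyde by HPLC-UV at 254 nm) in isotonic 0.1 M phosphate pH 7.4. Inhibitor 0–7000 μM. IC50s from sigmoidal log curves in triplicate. SI = MAO-B IC50 / MAO-A IC50.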

Series [2] addresses T1, Amine oxidase [flavin-containing] A (Homo sapiens, UniProt P21397).
T1 sequence (P21397 whole entry): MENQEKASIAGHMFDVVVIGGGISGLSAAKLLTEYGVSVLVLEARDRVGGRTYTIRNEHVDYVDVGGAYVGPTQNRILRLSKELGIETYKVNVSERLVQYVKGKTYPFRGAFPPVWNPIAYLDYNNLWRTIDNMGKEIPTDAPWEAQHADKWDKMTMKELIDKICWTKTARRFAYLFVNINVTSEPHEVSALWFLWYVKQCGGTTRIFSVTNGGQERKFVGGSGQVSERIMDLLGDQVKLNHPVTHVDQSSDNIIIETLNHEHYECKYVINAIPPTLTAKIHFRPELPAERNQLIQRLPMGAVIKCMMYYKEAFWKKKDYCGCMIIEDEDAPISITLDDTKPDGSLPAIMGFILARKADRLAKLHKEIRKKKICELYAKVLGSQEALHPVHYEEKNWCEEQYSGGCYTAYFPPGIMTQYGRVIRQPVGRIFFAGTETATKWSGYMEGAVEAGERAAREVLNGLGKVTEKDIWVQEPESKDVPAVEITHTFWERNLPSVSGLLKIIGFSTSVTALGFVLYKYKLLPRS
The experiment in a line: Inhibition of human recombinant MAOA expressed in insect cells assessed as oxidation of kynuramine substrate measured after additional substrate added after 90 mins incubation. The conditions noted are these: 1.5 h.

Series [3] concerns the target T2, Amine oxidase [flavin-containing] B (Homo sapiens, UniProt P27338).
T2 sequence (P27338 whole entry): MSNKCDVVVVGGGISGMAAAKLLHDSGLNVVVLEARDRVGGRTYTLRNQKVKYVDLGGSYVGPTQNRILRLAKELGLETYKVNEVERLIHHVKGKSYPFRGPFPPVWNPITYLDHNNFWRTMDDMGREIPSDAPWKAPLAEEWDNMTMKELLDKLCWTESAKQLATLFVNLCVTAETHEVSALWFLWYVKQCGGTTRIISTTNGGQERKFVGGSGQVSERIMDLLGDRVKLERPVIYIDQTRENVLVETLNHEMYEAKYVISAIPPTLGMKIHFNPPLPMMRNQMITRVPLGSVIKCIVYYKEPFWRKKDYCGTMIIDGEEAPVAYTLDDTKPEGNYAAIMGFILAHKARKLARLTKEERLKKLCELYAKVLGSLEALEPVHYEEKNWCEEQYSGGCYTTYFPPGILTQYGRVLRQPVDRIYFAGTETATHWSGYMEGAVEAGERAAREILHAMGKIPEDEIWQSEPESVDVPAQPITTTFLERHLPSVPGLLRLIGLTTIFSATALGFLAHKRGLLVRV
The experiment in a line: Inhibition of human recombinant MAOB expressed in insect cells using benzylamine hydrochloride as substrate after 30 mins. The procedure, abridged:
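Human recombinant MAO-B (0.01 mg/mL) in 0.1 M isotonic phosphate buffer pH 7.4, inhibitor 0–7000 µM, benzylamine 1000 µM final, 30 min at 37 °C. Stopped with perchloric acid; benzaldehyde measured by reverse-phase HPLC with UV 254 nm. IC50 from sigmoidal log dose–response fit; triplicate, mean ± SD.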

For series [4], the target named is T1, Amine oxidase [flavin-containing] A. The experiment in a line: Inhibition of human recombinant MAOA expressed in insect cells using kynuramine substrate after 60 mins.
The test system of series [5] is Mus musculus. The experiment in a line: Neurotoxicity in C57BL/6J mouse assessed as increase of striatal GFAP level at 25 mg/kg, sc after 72 hrs by ELISA. It counts as toxicity, organism-based. As to conditions: in vivo; call rule not given here. Also on record: dose 25 mg/kg, route subcutaneous. The procedure, abridged:
(§1)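 Female C57BL/6J mice aged 3–4 months, single sc dose, 0.9% saline vehicle, killed 72 h post-dose. Striatum homogenised in hot 1% SDS. GFAP or TH measured by detergent-based sandwich ELISA.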
(An ELISA detects its analyte on a solid surface through an enzyme-linked reagent.)

Series [6] concerns Mus musculus. The experiment in a line: Neurotoxicity in C57BL/6J mouse assessed as reduction of striatal tyrosine hydroxylase level at 25 mg/kg, sc after 72 hrs by ELISA. It counts as toxicity, organism-based. Also on record: dose 25 mg/kg, route subcutaneous. The conditions noted are these: in vivo. The gist of the method: as §1
For series [7], the system named is Mus musculus. The experiment in a line: Neurotoxicity in C57BL/6J mouse assessed as effect on serotonin level at 25 mg/kg, sc by HPLC analysis. The format is toxicity, organism-based. Further details: dose 25 mg/kg, route subcutaneous. The conditions noted are these: in vivo. The procedure, abridged: (§2)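 Female C57BL/6J mice aged 3–4 months, single sc dose, 0.9% saline vehicle, killed 72 h later. Striata homogenised in ice-cold 0.2 M perchloric acid with dihydroxybenzylamine internal standard. Amines measured by C18 reverse-phase HPLC with electrochemical detection, mobile phase pH 3.0.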

Series [8] addresses T1, Amine oxidase [flavin-containing] A. The series is described as follows: Inhibition of human recombinant MAOA expressed in insect cells using kynuramine as substrate at 50 uM preincubated up to 40 mins before kynuramine substrate addition measured after 30 mins. The conditions noted are these: 0.5 h. The gist of the method: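 MAO-A preincubated at 37 °C in 0.1 M isotonic phosphate buffer pH 7.4 with inhibitor, or buffer control, for […]. Diluted 50-fold into buffer containing kynuramine, then incubated 30 min. Activity is % of control; mean ± SD, n = 3.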

Series [9] has the same target. The series is described as follows: Inhibition of human recombinant MAOA expressed in insect cells assessed as formation of 4-hydroxyquinoline at 500 uM preincubated for 1 hr before kynuramine substrate measured after 1 hr in presence of sodium borohydride. The procedure, abridged:
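MAO-A preincubated 60 min at 37 °C with inhibitor, no substrate. Then 5 µL of 300 mM NaBH4 added and held 15 min at 0 °C. Dialysed overnight at 0 °C against 0.1 M isotonic phosphate buffer pH 7.4. Residual activity: 4-hydroxyquinoline formation at 310 nm with 150 µM kynuramine, 60 min, 37 °C; n = 3.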

The target is the same in series [10]. The experiment in a line: Uncompetitive inhibition of human recombinant MAO-A assessed as dissociation constant for enzyme-inhibitor complex by Lineweaver-Burk plot analysis. The procedure, abridged: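 Human recombinant MAO-A (0.005 mg/mL) in 0.1 M sodium phosphate pH 7.4 made isotonic with NaCl, 37 °C, 30 min. Initial oxidation rates at four kynuramine levels (50–150 µM) without or with four inhibitor concentrations (range per compound, 5–1000 µM). Ki from Lineweaver–Burk plots and replots by linear regression; triplicate.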

The subject of series [11] is Mus musculus. The series is described as follows: Neurotoxicity in C57BL/6J mouse assessed as effect on dopamine level at 25 mg/kg, sc by HPLC analysis. It counts as toxicity, organism-based. Further details: dose 25 mg/kg, route subcutaneous. As to conditions: in vivo. The gist of the method:
as §2

In series [12] the target is T1, Amine oxidase [flavin-containing] A. The series is described as follows: Inhibition of human recombinant MAOA expressed in insect cells assessed as oxidation of kynuramine substrate at 500 uM measured after additional enzyme added after 120 mins incubation. As to conditions: 2 h. The procedure, abridged: (§3)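 Recombinant human MAO-A incubated with kynuramine, with or without inhibitor. Product formation followed over time. A second equivalent of substrate (150 µM kynuramine) added at 90 min and fresh enzyme added at 120 min.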

The target is the same in series [13]. The series is described as follows: Inhibition of human recombinant MAOA expressed in insect cells assessed as oxidation of kynuramine substrate at 500 uM measured after additional substrate added after 90 mins incubation. The conditions noted are these: 1.5 h. The gist of the method: as §3
For series [14] the target is unchanged. The experiment in a line: Inhibition of human recombinant MAOA expressed in insect cells assessed as oxidation of kynuramine substrate at 500 uM up to 90 mins. As to conditions: 1.5 h. The gist of the method: as §3
For series [15] the target is unchanged. The experiment in a line: Inhibition of human recombinant MAOA expressed in insect cells assessed as formation of 4-hydroxyquinoline at 0.5 uM preincubated for 1 hr before kynuramine substrate measured after 12 hrs of dialysis. The gist of the method:
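MAO-A (0.005 mg/mL) in 0.1 M sodium phosphate pH 7.4 made isotonic with NaCl, preincubated 1 h at 37 °C without substrate with inhibitor (final volume 1 mL), then dialyzed overnight at 0 °C against 250 mL buffer. Activity in dialysate read as product formation at 310 nm with 150 μM kynuramine over 60 min at 37 °C. 4-Hydroxyquinoline quantified by calibration curve. Means ± SD, n = 3.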

`C1=CCN(Cc2ccccc2)CC1`: the Ratio IC50 in series [1] is 41.6. Further, in series [2], the “inhibition (INH)” value is on record as “Not Active”. In addition, the IC50 (usually the point on the concentration scale where inhibition reaches its midpoint) in series [3] came out at 6540 µM; in series [4], 157 µM.

Regarding `COc1ccc(CCN2CC=CCC2)cc1OC`, the Ratio IC50 in [1] was 12.3. Moreover, the “inhibition (INH)” value in series [2] is “Not Active”. Besides, the results for the IC50 in series [3] and in [4] were 1360 µM and 111 µM, respectively.

Consider `C1=CCN(CCc2ccccc2)CC1`, for which, in series [1], the Ratio IC50 stood at 28.7. Further, the Activity entry in series [5], in series [6], in series [7] and in series [11] was “Non-toxic” throughout. In addition, the IC50 in series [3] was 1180 µM; in [10] it was 45.4 µM; in series [4] it was 41.3 µM. Moreover, the “inhibition (INH)” value in series [8] is “Active”; in series [9], “Not Active”; in [12], “Active”; in series [13] it was “Active”; in series [14] it was “Active”. The Ki (usually a measure of affinity in units of concentration, obtained from inhibition or displacement) in series [10] amounted to 9.2 µM.

Regarding `COc1ccc(CCN2CC=CCC2)cc1`, in [1], the Ratio IC50 is 8. Further, the “inhibition (INH)” value in [2] is recorded as “Not Active”. The IC50 was 96.1 µM in series [3] and 12 µM in [4].

For the compound `C#CCN(C)CCCOc1ccc(Cl)cc1Cl` [CLORGILINE], the “inhibition (INH)” value in series [15] is “Active”.

For the compound `Clc1ccc(CCN2CC=CCC2)c(Cl)c1`, in series [1], the Ratio IC50 came to 11.1. Besides, the “inhibition (INH)” value in series [2] is on record as “Not Active”. The IC50 in [3] came out at 67.2 µM; in series [4], 6.1 µM.

With `Fc1ccc(CCN2CC=CCC2)cc1`, the Ratio IC50 in series [1] stood at 193. The “inhibition (INH)” value in series [2] was “Not Active”. In addition, the IC50 in series [3] amounted to 5270 µM; in series [4] it was 27.3 µM.

As for `O=[N+]([O-])c1ccc(CCN2CC=CCC2)cc1`, the Ratio IC50 in series [1] was determined as 7.2. Moreover, the “inhibition (INH)” value in series [2] is on record as “Not Active”; in series [8], “Active”. Further, the IC50 was found to be 272 µM in series [3] and 37.8 µM in series [4].

Turning to `C1=CCN(CCCc2ccccc2)CC1`, the Ratio IC50 in series [1] was determined as 9.4. For the same compound, the “inhibition (INH)” value in series [2] is “Not Active”. Besides, the IC50 in [3] was 812 µM; in [4] it was 86.1 µM.

For the origin of these results see ChEMBL document CHEMBL1938394, “Time-dependent slowly-reversible inhibition of monoamine oxidase A by N-substituted 1,2,3,6-tetrahydropyridines” (Bioorg Med Chem, 2011).
